# Results: ChEMBL document CHEMBL1139875, “Discovery of 4-aminobutyric acid derivatives possessing anticonvulsant and antinociceptive activities: a hybrid pharmacophore approach” (2007)
# The source made the active and inactive calls. The calls are words filed in the database; no cut-off is given here.
# Tested on: Mus musculus
# Test: Anticonvulsant activity in Swiss Albino mouse at 300 mg/kg, ip after 0.5 hr by scPIC test
# Format: functional, organism-based
# Design: dose 300 mg/kg
# In short: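 Mice (Swiss, 20-25 g) given i.p. doses of 30, 100 and 300 mg/kg under ADD program protocols, three per group, examined at 0.5 and 4 h in MES, scPTZ, scSTY or scPIC seizure tests. Value is the minimum dose protecting half or more of the mice.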
compound,measurement,value
O=C(O)CCCNC(=O)N/N=C1\C(=O)Nc2ccccc21,Activity,Active
